Compound activity deposited in PubChem BioAssay by The Scripps Research Institute Molecular Screening Center.
zfTRPN1 agonist: activates the zebrafish TRPN1 channel; HEK293 zebrafish TRPN1-YFP, Fluo-8 calcium fluorescence; 100% = response to 87 µM carbachol; activation, % at 3 µM; 0.18% of 220,000 active; AID 1424;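 active means activation above its plate's cutoff, the mean activation of test wells on that plate plus 3 SD, cut at about 19% in these data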;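 further: 0% = DMSO alone and 100% = 87 µM carbachol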
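Material: zebrafish TRPN1-YFP in HEK293 cells. Doses: one dose of 3 µM, 0.3% DMSO. Incubation: dye 1 h 37 °C plus 30 min RT. Measured by: intracellular calcium fluorescence with Fluo-8.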
CHO parental Ca: counter-screen for OX1R antagonists: effect in parental CHO cells; inhibition, % at 5.6 µM; parental CHO-K1, ATP-induced calcium, Fluo-8 fluorescence; AID 463079; 0.63% of 330,000 active;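 active means inhibition above that plate's mean sample inhibition plus 3 SD, cut at about 26% in these data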;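 further: 0% = ATP-challenged DMSO wells and 100% = DMSO wells without ATP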
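test system = CHO parental line | reagent = ATP stimulus | measured by = intracellular calcium via Fluo-8 no-wash fluorescent dye | control set = ATP and no-ATP DMSO wells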
OX1R antag-1: antagonists of human orexin 1 receptor (OX1R); O43613; OX1R-expressing cells, FRET antagonist read-out; inhibition, % at 6.6 µM; 1.8% of 330,000 active; AID 485270; in the data active means inhibition mostly above about 38%, no sharp cut-off; inactive means mostly below about 40%;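 further: 0% = agonist challenge alone and 100% = reference antagonist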
Target sequence (O43613 whole entry, looked up): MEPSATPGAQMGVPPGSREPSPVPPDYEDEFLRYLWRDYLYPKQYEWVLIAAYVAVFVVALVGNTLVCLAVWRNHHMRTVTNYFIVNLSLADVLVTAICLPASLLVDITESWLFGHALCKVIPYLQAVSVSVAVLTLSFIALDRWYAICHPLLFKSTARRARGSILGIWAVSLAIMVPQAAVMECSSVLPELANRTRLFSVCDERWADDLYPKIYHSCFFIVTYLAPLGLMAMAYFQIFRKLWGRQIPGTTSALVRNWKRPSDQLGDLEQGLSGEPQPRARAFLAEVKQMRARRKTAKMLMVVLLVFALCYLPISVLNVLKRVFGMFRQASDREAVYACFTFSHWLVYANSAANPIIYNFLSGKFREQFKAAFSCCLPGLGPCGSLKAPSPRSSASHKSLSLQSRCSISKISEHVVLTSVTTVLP
TRPML3 agonist: agonists of human TRPML3 channel. Q8TDD5. HEK293 TRPML3-YFP, Fluo-8 calcium fluorescence; 100% = the carbachol control signal. activation, % at 3 µM. 0.29% of 220,000 active. AID 1448;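 active means activation above its plate's cutoff, the mean activation of the plate's test wells plus 3 SD, cut at about 12% in these data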;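 further: 0% = DMSO only wells and 100% = carbachol wells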
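Test system: HEK293 cells stably carrying human TRPML3-YFP; Doses: single dose, 3 µM final nominal compound, 0.3% DMSO final; Schedule: dye loading 1 h 37 °C then 30 min ambient, 125 s read; Technique: Fluo-8 calcium fluorescence; Benchmarks: high control carbachol 87 µM, low control DMSO.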
OX1R antag-2: human HCRTR1 antagonism. 0.43% of 330,000 active. inhibition, % at 5 µM. CHO/OX1R cells, Fluo-8 calcium fluorescence, orexin A;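 active means inhibition above its plate's threshold, mean inhibition of all tested compounds on the plate plus 3 SD, cut at about 37% in these data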;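 further: 0% = orexin A challenge wells and 100% = SB-334867-A antagonist wells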
OX1R HTRF confirm: confirmation of human orexin 1 receptor antagonists, HTRF format. shares compounds with OX1R antag-1. OX1R-expressing cells, HTRF antagonist assay. inhibition, % at 6.6 µM. 49% of 1,800 active. AID 492964; in the data active means inhibition above about 55%;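 further: CHO cells expressing OX1R stimulated with orexin A at about EC80; 0% = agonist challenge alone and 100% = reference antagonist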
CHO-K1 HTRF cnt: signal in parental CHO-K1 cells, OX1R antagonist counter-screen | shares compounds with OX1R antag-1 | HTRF counterscreen | inhibition, % at 6.6 µM | 48% of 1,800 active; in the data active means inhibition above about 17%;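 further: 0% = agonist challenge with vehicle and 100% = vehicle alone without agonist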
* = called active by the depositor; nt = no result given. Sampled rows, rich in hits. Any-hit rate of the full collection: about 2.5%.

SMILES	zfTRPN1 agonist	CHO parental Ca	OX1R antag-1	TRPML3 agonist	OX1R antag-2	OX1R HTRF confirm	CHO-K1 HTRF cnt
CCc1nnc(NC(=O)CC23CC4CC(CC(Br)(C4)C2)C3)s1	nt	-14.4	15.0	nt	-39.1	nt	nt
COc1ccc(S(=O)(=O)N2CCCC(C(=O)Nc3cccnc3)C2)cc1Cl (stereo not given)	2.2	-7.3	14.2	1.6	-7.8	nt	nt
NC(=O)c1c(NC(=O)Cn2cc([N+](=O)[O-])cn2)sc2c1CCCC2	0.6	-1.9	100.7*	-0.2	-17.6	17.9	6.8
CCN1CCc2c(C#N)c(N3CCOCC3)nc(NCCO)c2C1	0.0	1.4	78.5*	-0.1	-1.4	7.0	-0.7
O=C(OCc1cccc(Cl)c1)c1cc(S(=O)(=O)N2CCCCC2)ccc1N1CCOCC1	nt	7.8	1.0	nt	-16.6	nt	nt
COCc1nnc(NC(=O)c2cc(C(=O)OC)cc([N+](=O)[O-])c2)s1	1.0	-4.5	90.3*	1.0	-8.1	42.1	46.4*
CCNC(=O)c1ccc2c(c1)S(=O)(=O)c1ccccc1C2=O	0.1	-21.3	188.9*	0.3	-15.8	49.3	66.9*
Cc1cccc(OCc2nnc(-c3ccc(F)cc3)o2)c1	nt	-5.4	4.1	nt	9.2	nt	nt
CCCCn1c(N)c(N(CC)C(=O)c2ccc3c(c2)S(=O)(=O)c2ccccc2C3=O)c(=O)[nH]c1=O	-0.2	-2.2	84.7*	1.1	-3.2	22.8	17.6*
COCCNC(=O)c1ccc2c(c1)S(=O)(=O)c1ccccc1C2=O	nt	0.0	85.8*	nt	-5.5	53.6	83.8*
COc1cccc(/C=C2/SC(=O)N(C)C2=O)c1OCc1ccc(C(=O)O)cc1	-0.9	-10.8	102.0*	0.3	-6.5	32.4	35.3*
CSc1ccccc1NC(=O)CN1CCN(Cc2ccccc2)CC1	-1.2	-14.5	10.9	1.6	-26.4	nt	nt
O=C1C(=O)c2ccccc2C(O)=C1CCCCl	0.1	-7.0	80.2*	0.2	-10.0	77.4*	96.3*
COc1ccc(OC)c2sc(N3CCN(C(=O)c4ccc5ncsc5c4)CC3)nc12	nt	-21.7	12.8	nt	-24.1	nt	nt
CC(C)c1ccc(CN2CCN(C(=O)CSc3nnnn3C3CC3)CC2)cc1	nt	-13.2	5.9	nt	-8.4	nt	nt
COc1cc(C(=O)N2CCCN(c3nc4cc(C)ccc4cc3C#N)CC2)cc(OC)c1OC	nt	-30.3	79.5*	nt	24.4	86.5*	5.1
COC(=O)c1sccc1NC(=O)Nc1cccc(C(C)=O)c1	0.1	1.6	82.0*	0.5	13.2	67.4*	8.3
O=C(Nc1cccc2cccnc12)c1cccc2ccccc12	-0.6	-20.2	24.7	0.0	-26.8	nt	nt
COc1cc2c(cc1OC)CN(C(=O)CN1C(=O)c3ccc([N+](=O)[O-])cc3C1=O)CC2	nt	-28.8	98.4*	nt	-33.6	45.1	37.4*
O=[N+]([O-])c1cccc(/C=N/n2cnnc2)c1	0.9	0.1	77.4*	0.6	-4.8	25.6	30.8*
C#Cc1ccc2c(c1)COc1c3ccccc3nn1-2	nt	-26.7	84.4*	nt	-25.5	59.8*	14.0
O=C(CN1C(=O)/C(=C/c2ccccc2)SC1=S)N1CCN(CCc2ccccn2)CC1	nt	-39.7	7.8	nt	-47.3	nt	nt
O=C(NC1CCN(Cc2ccccc2)CC1)C(NS(=O)(=O)c1cccc2nsnc12)c1ccccc1 (stereo not given)	-0.8	-23.4	76.5	0.2	-36.1	nt	nt
CC/C(=N\NC(=O)c1cccnc1)c1ccc2c(c1)OCCO2	0.6	-12.4	8.4	0.8	-14.7	nt	nt
CC(C)(C)OC(=O)[C@H](Cc1ccccc1)NC(=O)c1nc[nH]c1C(=O)NCc1ccccc1	0.9	-23.6	5.8	0.3	-30.1	nt	nt
SMILES	zfTRPN1 agonist	CHO parental Ca	OX1R antag-1	TRPML3 agonist	OX1R antag-2	OX1R HTRF confirm	CHO-K1 HTRF cnt
CNC(=O)COC(=O)c1ccc([N+](=O)[O-])cc1Cl	-0.2	-12.6	120.0*	0.5	-9.8	46.4	73.6*
COc1ccccc1CNS(=O)(=O)c1cccc2nsnc12	nt	-7.7	38.6	nt	5.9	nt	nt
CN1CCN(c2ccccc2NC(=O)c2cccc([N+](=O)[O-])c2)CC1	-0.5	-13.4	27.4	1.1	-28.9	nt	nt
O=C(NNc1ccccc1[N+](=O)[O-])Nc1ccc(Cl)c(Cl)c1	0.3	11.5	18.8	2.0	8.6	nt	nt
O=C(CSc1nc2ccccc2s1)N1c2ccccc2Sc2ccc(C(F)(F)F)cc21	-0.4	-2.5	6.2	1.2	-11.9	nt	nt
O=C(Nn1cnnc1)c1cc([N+](=O)[O-])cc([N+](=O)[O-])c1	2.3	-6.2	112.7*	0.9	-8.8	65.8*	84.1*
COc1cc(CNC(=O)c2ccc3c(c2)S(=O)(=O)c2ccccc2C3=O)cc(OC)c1	nt	-12.8	18.0	nt	-13.6	nt	nt
CCN(CC)C(=O)CN(C)S(=O)(=O)c1cccc2nsnc12	1.0	-1.3	113.9*	0.7	-20.4	39.8	38.3*
O=C(N/N=C/c1ccc(O)cc1)c1cc[n+](Cc2ccccc2)cc1	2.6	-11.3	90.2*	0.6	-13.2	38.6	45.2*
O=C(CN(C(=O)c1ccc(Cl)cc1)C1CCCCC1)Nc1ccc(Cl)c([N+](=O)[O-])c1	1.2	-9.7	9.8	0.6	-3.6	nt	nt
CC1CCN(CCNC(=O)CN(C)S(=O)(=O)c2cccc3nsnc23)CC1	-0.1	13.5	149.0*	1.0	-8.2	21.8	29.5*
O=C(Nc1ccc2oc(-c3ccccc3)nc2c1)c1cccs1	4.7	-13.5	81.7*	1.3	17.0	48.0	7.0
CCN(C(=O)COC(=O)c1cc(S(=O)(=O)Nc2c(C)n(C)n(-c3ccccc3)c2=O)ccc1Cl)C1CCCCC1	-0.8	-22.5	80.4*	-0.1	-12.6	85.6*	0.7
COCCCNC(=O)c1c(N)n(-c2ccc3c(c2)OCO3)c2nc3ccccc3nc12	0.5	-14.9	104.2*	0.3	-5.7	28.7	0.6
Cc1ncc(CO)c2cc(C(N)=O)c(=Nc3ccccc3)oc12	2.5	-12.5	150.2*	0.0	-19.2	31.0	41.6*
OCCCN=c1cc(-c2ccccc2)oc2ccc(Cl)cc12	1.3	-17.6	96.2*	0.6	-24.4	35.7	60.8*
Cc1c(S(=O)(=O)N(C)C2CCCCC2)c(=O)n(C)c(=O)n1C	nt	-5.7	3.0	nt	-7.3	nt	nt
CSc1nc(O)c(C(c2ccc(F)cc2)c2c(O)nc(SC)[nH]c2=O)c(=O)[nH]1	nt	-5.4	3.8	nt	-7.2	nt	nt
CCCCCN(C(=O)CCC(=O)OCc1ccccc1C(F)(F)F)c1c(N)n(CCCC)c(=O)[nH]c1=O	nt	-12.2	19.8	nt	-24.5	nt	nt
COC(=O)C1(S(=O)(=O)c2cccc3nsnc23)CC1	2.5	-12.8	105.6*	0.5	-21.4	35.2	36.1*
COc1ccc(C(=O)Nc2nc(-c3cccs3)cs2)cc1	1.0	-14.8	89.9*	0.4	-6.6	64.6*	20.0*
COC(=O)[C@]1(C)N[C@H](CN(C)C(=O)NC(C)C)[C@@H]2C(=O)N(C)C(=O)[C@@H]21	nt	-7.9	-3.5	nt	-2.1	nt	nt
